Assay [1] has as its system Mus musculus. As to the kind of experiment: Hypolipidemic activity in ICR mouse assessed as decrease in Tyloxapol-induced total cholesterol level at 50 mg/kg, ip administered 1 hr before Tyloxapol challenge and 22, 48 hrs after Tyloxapol challenge measured after 22 hrs relative to control. The assay is classed as functional. The arrangement: scale not given: the % may be the effect or the level left. The settings on record: route oral, in the assay text read “po administered” for “ip administered”. An outline of the steps: (§1)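 Male ICR mice (24–27 g), groups of six. Hyperlipidemia induced by ip Tyloxapol (Triton WR 1339) 400 mg/kg in water. Drug given at 5 mL/kg 1 h before and 22 and 48 h after injection; vehicle controls. Blood drawn 22 h post-injection by periorbital bleeding. Serum total cholesterol, HDL-C and triglycerides measured on an automatic analyzer; LDL-C by the Friedewald equation. Values are % of the Tyloxapol group, mean ± SE.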

The test system of assay [2] is Mus musculus. In words: Hypolipidemic activity in high cholesterol diet fed ICR mouse assessed as reduction of HDL cholesterol level at 50 mg/kg/day, po after 12 hrs of last cholesterol challenge relative to control. More on the design: scale not given: the % may be the effect or the level left.
Assay [3] has as its system Mus musculus. As to the kind of experiment: Hypolipidemic activity in ICR mouse assessed as decrease in Tyloxapol-induced HDL-cholesterol level at 50 mg/kg, ip administered 1 hr before Tyloxapol challenge and 22, 48 hrs after Tyloxapol challenge measured after 22 hrs relative to control. Type of assay: functional. The arrangement: scale not given: the % may be the effect or the level left. Conditions: route oral, in the assay text read “po administered” for “ip administered”. In short, it runs like this:
as §1

In assay [4] the test system is Mus musculus. In words: Hypolipidemic activity in high cholesterol diet fed ICR mouse assessed as reduction of total cholesterol level at 100 mg/kg/day, ip after 12 hrs of last cholesterol challenge relative to control. Type of assay: functional. More on the design: scale not given: the % may be the effect or the level left. The settings on record: route intraperitoneal. In short, it runs like this:
(§2)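 Male ICR mice (24–27 g), six per group, were fed a high-cholesterol diet ad libitum for 6 days (1.0% cholesterol, 0.5% sodium cholate, 5% butter, 30% sucrose, 10% casein, 53.5% chow). Basal-diet mice served as controls. Dosing was 5 mL/kg and solutions were made fresh. Mice were fasted 12 h before sacrifice and bled periorbitally. Serum TC, HDL-C and TG were read on an analyzer, with LDL-C by Friedewald.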

The subject of assay [5] is Mus musculus. As to the kind of experiment: Hypolipidemic activity in ICR mouse assessed as decrease in Tyloxapol-induced LDL-cholesterol level at 100 mg/kg, ip administered 1 hr before Tyloxapol challenge and 22, 48 hrs after Tyloxapol challenge measured after 22 hrs relative to control. Type of assay: functional. The arrangement: scale not given: the % may be the effect or the level left. The settings on record: route oral, in the assay text read “po administered” for “ip administered”. In short, it runs like this:
as §1

Assay [6] has as its target T1, 3-hydroxy-3-methylglutaryl-coenzyme A reductase (Schizosaccharomyces pombe 972h-, UniProt Q10283).
T1 sequence (Q10283 whole entry): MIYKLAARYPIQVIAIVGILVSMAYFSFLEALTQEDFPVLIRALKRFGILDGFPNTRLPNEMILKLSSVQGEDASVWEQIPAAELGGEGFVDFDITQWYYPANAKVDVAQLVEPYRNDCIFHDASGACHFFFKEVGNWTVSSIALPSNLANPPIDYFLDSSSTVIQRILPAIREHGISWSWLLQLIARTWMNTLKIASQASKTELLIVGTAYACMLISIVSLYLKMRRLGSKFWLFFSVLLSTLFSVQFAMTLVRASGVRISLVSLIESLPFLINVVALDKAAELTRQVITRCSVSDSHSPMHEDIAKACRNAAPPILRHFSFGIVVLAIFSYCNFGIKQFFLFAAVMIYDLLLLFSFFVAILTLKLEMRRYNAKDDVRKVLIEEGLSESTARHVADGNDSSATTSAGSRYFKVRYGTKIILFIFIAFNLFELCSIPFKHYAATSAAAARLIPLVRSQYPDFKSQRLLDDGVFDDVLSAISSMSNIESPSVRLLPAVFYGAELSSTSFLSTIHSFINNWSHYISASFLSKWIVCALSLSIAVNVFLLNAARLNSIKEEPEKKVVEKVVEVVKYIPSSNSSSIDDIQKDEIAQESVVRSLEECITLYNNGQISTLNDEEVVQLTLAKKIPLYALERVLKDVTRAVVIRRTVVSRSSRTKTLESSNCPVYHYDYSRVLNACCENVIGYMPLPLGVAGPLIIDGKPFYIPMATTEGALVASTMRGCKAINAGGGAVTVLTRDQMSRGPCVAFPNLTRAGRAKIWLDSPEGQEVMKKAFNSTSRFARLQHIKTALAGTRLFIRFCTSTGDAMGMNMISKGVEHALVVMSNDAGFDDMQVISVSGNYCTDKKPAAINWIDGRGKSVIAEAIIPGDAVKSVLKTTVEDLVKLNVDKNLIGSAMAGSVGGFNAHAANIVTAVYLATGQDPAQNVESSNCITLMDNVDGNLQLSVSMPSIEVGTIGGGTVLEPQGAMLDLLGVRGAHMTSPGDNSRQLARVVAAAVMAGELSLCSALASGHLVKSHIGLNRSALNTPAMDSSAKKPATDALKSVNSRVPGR
In words: Inhibition of Schizosaccharomyces pombe HMG-CoA reductase by spectrophotometry. Conditions: read-out: IC50. An outline of the steps:
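Membrane HMGR partially purified from S. pombe 972 h (YPD, 28 °C, 48 h) via centrifugation, Triton X-100 solubilization, 65 °C heat step, ammonium sulfate and calcium phosphate gel. Enzyme activated 37 °C 30 min, pre-incubated with compound (DMSO stocks 1–5 mM) 30 min at 37 °C. Assay: 200 µg enzyme, 0.13 mM HMG-CoA, 50 mM Tris-HCl pH 7.5; started with 0.13 mM NADPH; A340 decrease over 2 min; triplicate; IC50 derived.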

Assay [7] deals with Mus musculus. In words: Hypolipidemic activity in ICR mouse assessed as decrease in Tyloxapol-induced LDL-cholesterol level at 50 mg/kg, ip administered 1 hr before Tyloxapol challenge and 22, 48 hrs after Tyloxapol challenge measured after 22 hrs relative to control. Conditions: route oral, in the assay text read “po administered” for “ip administered”. The arrangement: scale not given: the % may be the effect or the level left. Type of assay: functional. An outline of the steps: as §1

The subject of assay [8] is Mus musculus. As to the kind of experiment: Hypolipidemic activity in ICR mouse assessed as decrease in Tyloxapol-induced triglyceride level at 100 mg/kg, ip administered 1 hr before Tyloxapol challenge and 22, 48 hrs after Tyloxapol challenge measured after 22 hrs relative to control. Type of assay: functional. More on the design: scale not given: the % may be the effect or the level left. The settings on record: route intraperitoneal. In short, it runs like this:
as §1

In assay [9] the test system is Mus musculus. In words: Hypolipidemic activity in ICR mouse assessed as decrease in Tyloxapol-induced total cholesterol level at 100 mg/kg, ip administered 1 hr before Tyloxapol challenge and 22, 48 hrs after Tyloxapol challenge measured after 22 hrs relative to control. The settings on record: route oral, in the assay text read “po administered” for “ip administered”. The assay is classed as functional. The arrangement: scale not given: the % may be the effect or the level left. In short, it runs like this:
as §1

For assay [10], the system named is Mus musculus. In words: Hypolipidemic activity in high cholesterol diet fed ICR mouse assessed as reduction of triglyceride level at 50 mg/kg/day, po after 12 hrs of last cholesterol challenge relative to control. The arrangement: scale not given: the % may be the effect or the level left.
The subject of assay [11] is Mus musculus. As to the kind of experiment: Hypolipidemic activity in high cholesterol diet fed ICR mouse assessed as reduction of HDL cholesterol level at 100 mg/kg/day, po after 12 hrs of last cholesterol challenge relative to control. More on the design: scale not given: the % may be the effect or the level left.
Assay [12] concerns Mus musculus. In words: Hypolipidemic activity in high cholesterol diet fed ICR mouse assessed as reduction of triglyceride level at 100 mg/kg/day, po after 12 hrs of last cholesterol challenge relative to control. More on the design: scale not given: the % may be the effect or the level left.
The test system of assay [13] is Mus musculus. As to the kind of experiment: Hypolipidemic activity in high cholesterol diet fed ICR mouse assessed as reduction of LDL cholesterol level at 50 mg/kg/day, po after 12 hrs of last cholesterol challenge relative to control. The arrangement: scale not given: the % may be the effect or the level left.
The test system of assay [14] is Mus musculus. In words: Hypolipidemic activity in high cholesterol diet fed ICR mouse assessed as reduction of LDL cholesterol level at 100 mg/kg/day, po after 12 hrs of last cholesterol challenge relative to control. More on the design: scale not given: the % may be the effect or the level left.
Assay [15] deals with Mus musculus. In words: Hypolipidemic activity in ICR mouse assessed as decrease in Tyloxapol-induced triglyceride level at 50 mg/kg, ip administered 1 hr before Tyloxapol challenge and 22, 48 hrs after Tyloxapol challenge measured after 22 hrs relative to control. More on the design: scale not given: the % may be the effect or the level left. The settings on record: route intraperitoneal. Type of assay: functional. An outline of the steps: as §1

Assay [16] concerns Mus musculus. In words: Hypolipidemic activity in ICR mouse assessed as decrease in Tyloxapol-induced HDL-cholesterol level at 100 mg/kg, ip administered 1 hr before Tyloxapol challenge and 22, 48 hrs after Tyloxapol challenge measured after 22 hrs relative to control. Type of assay: functional. The settings on record: route intraperitoneal. More on the design: scale not given: the % may be the effect or the level left. In short, it runs like this:
as §1

In assay [17] the test system is Mus musculus. As to the kind of experiment: Hypolipidemic activity in high cholesterol diet fed ICR mouse assessed as reduction of total cholesterol level at 50 mg/kg, ip after 12 hrs of last cholesterol challenge relative to control. Type of assay: functional. The arrangement: scale not given: the % may be the effect or the level left. The settings on record: route intraperitoneal. An outline of the steps:
as §2

Experimental findings from ChEMBL document CHEMBL1166015, “Design, synthesis, and docking of highly hypolipidemic agents: Schizosaccharomyces pombe as a new model for evaluating alpha-asarone-based HMG-CoA reductase inhibitors” (Bioorg Med Chem, 2010) are described below.

As a reminder, the IC50 is the point on the concentration scale where inhibition reaches its midpoint.

In the case of `CCCc1cc(OC)c(OCC(=O)OC)cc1O`, the Activity in the assay with Mus musculus [1] is -68.32%; in the assay on Mus musculus [2], -18.89%; in the assay with Mus musculus [3], -29.15%; with Mus musculus [4], -74.14%; in the assay on Mus musculus [5], -23.15%; in the assay with Mus musculus [7], -28.94%. Moreover, the Activity with Mus musculus [8] is -47.07%; with Mus musculus [9], -68.42%; with Mus musculus [10], -68.42%; in the assay with Mus musculus [11], -13.45%; with Mus musculus [12], -55.91%; with Mus musculus [13], -28.88%. The Activity with Mus musculus [14] was -41.81%; in the assay on Mus musculus [15], -38.63%; in the assay on Mus musculus [16], -25.03%; in the assay on Mus musculus [17] it was -53.34%. Also, the IC50 in assay [6] is 66.5 µM.

`CCCc1cc(OC)c(OCC(=O)OC)cc1N`: the Activity is reported as -69.1% with Mus musculus [1]; -36.04% in the assay with Mus musculus [2]; -11.21% in the assay with Mus musculus [3]; -49.47% in the assay with Mus musculus [4]; -37.31% in the assay with Mus musculus [5]; -24.22% in the assay on Mus musculus [7]. Besides, the Activity in the assay with Mus musculus [8] was -22.14%; with Mus musculus [9], -59.67%; in the assay with Mus musculus [10], -12.22%; in the assay on Mus musculus [11] it was -39.58%; in the assay on Mus musculus [12], -24.98%; with Mus musculus [13] it was -41.1%. The Activity with Mus musculus [14] is -31.54%; in the assay with Mus musculus [15], -15.45%; in the assay on Mus musculus [16] it was -26.23%; with Mus musculus [17] it was -41.4%. Further, the half-inhibitory concentration (IC50) in [6] was determined as 92.9 µM.

With `CCCc1cc(OC)c(OCC(=O)O)cc1[N+](=O)[O-]`, the Activity is given as -51.59% with Mus musculus [1]; -79.36% in the assay on Mus musculus [2]; -21.86% in the assay on Mus musculus [3]; -50.22% with Mus musculus [4]; -44.61% with Mus musculus [5]; -40.34% with Mus musculus [7]. For the same molecule, the Activity in the assay with Mus musculus [8] is -25.11%; in the assay on Mus musculus [9], -59.67%; in the assay on Mus musculus [10] it was -49.21%; in the assay with Mus musculus [11] it was -55.62%; in the assay on Mus musculus [12], -47.72%; with Mus musculus [13], -41.1%. Also, the Activity with Mus musculus [14] is -28.88%; in the assay with Mus musculus [15], -10.09%; with Mus musculus [16], -20.86%; in the assay with Mus musculus [17] it was -47.12%. For the same molecule, in assay [6], the IC50 was 135 µM.
